This note sets out measurements from ChEMBL document CHEMBL4819066, “Repurposing primaquine as a polyamine conjugate to become an antibiotic adjuvant” (Bioorg Med Chem, 2021).

One test has as its system Klebsiella pneumoniae. Description: Antibacterial activity against Klebsiella pneumoniae ATCC 700603 assessed as reduction in microbial growth after 18 hrs by resazurin dye based assay. Format: functional. In short, it runs like this:
(§1)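 Bacteria grown overnight at 37 °C in LB, NB or MHB, diluted 40-fold into MHB and grown 1.5-2 h to mid-log phase. Inoculum 5 × 10^5 CFU/mL (final), 2-fold serial dilutions, final range 0.008-32 µg/mL, in duplicate. […] Colistin as positive control, Z'-factor >0.4 for plate QC.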

Another test deals with Staphylococcus aureus. Description: Antibacterial activity against methicillin-resistant Staphylococcus aureus ATCC 43300 assessed as reduction in microbial growth after 18 hrs by resazurin dye based assay. The class given is functional. The essentials:
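Overnight culture at 37 °C, diluted 40-fold in MHB and grown 1.5-2 h to mid-log. Inoculum 5 × 10^5 CFU/mL. Two-fold serial dilutions, final 0.008-32 µg/mL, in duplicate. […] Vancomycin served as the Gram-positive standard.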
(Alamar Blue is a resazurin reagent that responds to reducing activity.)

The next test relates to Acinetobacter baumannii. Briefly: Antibacterial activity against Acinetobacter baumannii ATCC 19606 assessed as reduction in microbial growth after 18 hrs by resazurin dye based assay. As to conditions: ATCC 19606 = CIP 70.34 = JCM 6841. Format: functional. The essentials: as §1
The next test deals with Cryptococcus neoformans. Briefly: Antifungal activity against Cryptococcus neoformans ATCC 208821 assessed as reduction in microbial growth after 36 hrs by resazurin dye based assay. Format: functional. In short, it runs like this: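 Yeast grown 3 days on YPD agar at 30 °C and diluted in YNB broth to 2.5 × 10^3 CFU/mL. Compounds at 0.008-32 µg/mL final, 2-fold dilutions, in duplicate. After 36 h at 35 °C without shaking, resazurin added at 0.006% final for a further 3 h; MIC read as absorbance at OD570-600. Fluconazole as positive control.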

The subject of a further test is Escherichia coli. Description: Antibacterial activity against Escherichia coli ATCC 25922 assessed as reduction in microbial growth after 18 hrs by resazurin dye based assay. The class given is functional. In short, it runs like this:
as §1

Another test relates to Candida albicans. Description: Antifungal activity against Candida albicans ATCC 90028 assessed as reduction in microbial growth after 36 hrs by absorbance at OD530. Particulars: ATCC 90028, 36 h.
The subject of test [1] is Pseudomonas aeruginosa. Briefly: Antibacterial activity against Pseudomonas aeruginosa ATCC 27853 assessed as reduction in microbial growth after 18 hrs by resazurin dye based assay. The class given is functional. In short, it runs like this: as §1
Test [2] has as its system Pseudomonas aeruginosa. Briefly: Potentiation of doxycycline-induced antibacterial activity against Pseudomonas aeruginosa ATCC 27853 assessed as complete reduction in visible microbial growth after 18 hrs in presence of 4.5 uM doxycycline by two fold serial dilution method. The class given is functional. The essentials: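 Adjuvant test by broth dilution: inoculum 5 × 10^5 CFU in 200 µL MHB. Two-fold serial dilutions of each derivative were given with doxycycline fixed at 2 µg/mL. After 18 h at 37 °C, the value recorded was the lowest adjuvant concentration giving complete absence of visible growth. Three independent repeats.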

With `O=C(CCC(=O)Nc1cccc2cccnc12)NCCCNCCCCCCNCCCNC(=O)CCC(=O)Nc1cccc2cccnc12`, the MIC (usually the smallest concentration in the dilution series that meets the test's criterion for growth inhibition) is greater than 35.1 µM in the test with Klebsiella pneumoniae; 17.6 µM in the test with Staphylococcus aureus; greater than 35.1 µM with Acinetobacter baumannii; greater than 35.1 µM with Cryptococcus neoformans; greater than 35.1 µM in the test with Escherichia coli; greater than 35.1 µM in the test with Candida albicans. In addition, the MIC in the test with Pseudomonas aeruginosa [1] is greater than 35.1 µM; with Pseudomonas aeruginosa [2], 100 µM.

In the case of `O=C(CCC(=O)Nc1cccc2cccnc12)NCCCNCCCCCCCNCCCNC(=O)CCC(=O)Nc1cccc2cccnc12`, the MIC with Klebsiella pneumoniae, in the test on Staphylococcus aureus, in the test on Acinetobacter baumannii, in the test with Cryptococcus neoformans, in the test with Escherichia coli and with Candida albicans was greater than 34.6 µM throughout. Also, the MIC with Pseudomonas aeruginosa [1] was greater than 34.6 µM; with Pseudomonas aeruginosa [2] it was 200 µM.

As to `O=C(CCC(=O)Nc1ccc2ncccc2c1)NCCCNCCCCNCCCNC(=O)CCC(=O)Nc1ccc2ncccc2c1`, the MIC in the test on Klebsiella pneumoniae, in the test with Staphylococcus aureus, with Acinetobacter baumannii, in the test with Cryptococcus neoformans, in the test on Escherichia coli and in the test on Candida albicans was greater than 36.2 µM throughout. The MIC in the test on Pseudomonas aeruginosa [1] is greater than 36.2 µM; with Pseudomonas aeruginosa [2] it was 566 µM.

With `O=C(CCC(=O)Nc1cccc2ncccc12)NCCCNCCCCNCCCNC(=O)CCC(=O)Nc1cccc2ncccc12`, the MIC in the test on Klebsiella pneumoniae, with Staphylococcus aureus, in the test with Acinetobacter baumannii, in the test with Cryptococcus neoformans, in the test on Escherichia coli and in the test on Candida albicans was greater than 36.2 µM throughout. Also, the MIC with Pseudomonas aeruginosa [1] is greater than 36.2 µM; in the test on Pseudomonas aeruginosa [2] it was 300 µM.

Consider `COc1cc(NC(=O)CCC(=O)NCCCNCCCCCCCNCCCNC(=O)CCC(=O)Nc2cc(OC)cc3cccnc23)c2ncccc2c1`, for which the MIC with Klebsiella pneumoniae, in the test on Staphylococcus aureus, in the test on Acinetobacter baumannii, in the test on Cryptococcus neoformans, in the test on Escherichia coli and with Candida albicans was greater than 32.5 µM each time. In addition, the figures for the MIC in the test with Pseudomonas aeruginosa [1] and in the test with Pseudomonas aeruginosa [2] were greater than 32.5 µM and 300 µM, respectively.

Turning to `O=C(CCC(=O)Nc1cccc2cccnc12)NCCCNCCCCNCCCNC(=O)CCC(=O)Nc1cccc2cccnc12`, the MIC in the test on Klebsiella pneumoniae, with Staphylococcus aureus, in the test on Acinetobacter baumannii, in the test with Cryptococcus neoformans, in the test on Escherichia coli and in the test with Candida albicans was greater than 36.2 µM each time. Further, the MIC in the test with Pseudomonas aeruginosa [1] is greater than 36.2 µM; in the test on Pseudomonas aeruginosa [2] it was 566 µM.

Regarding `O=C(CCC(=O)NCc1cccnc1)NCCCNCCCCNCCCNC(=O)CCC(=O)NCc1cccnc1`, the MIC with Klebsiella pneumoniae, in the test with Staphylococcus aureus, in the test on Acinetobacter baumannii, in the test on Cryptococcus neoformans, in the test on Escherichia coli and in the test with Candida albicans was greater than 39.5 µM throughout. Besides, the MIC is greater than 39.5 µM in the test with Pseudomonas aeruginosa [1] and 617 µM in the test on Pseudomonas aeruginosa [2].

As to COLISTIN, the MIC came to 0.2 µM with Klebsiella pneumoniae, 0.2 µM in the test with Acinetobacter baumannii, 0.1 µM in the test on Escherichia coli and 0.2 µM in the test on Pseudomonas aeruginosa [1].

For `O=C(CCC(=O)NCc1ccccn1)NCCCNCCCCNCCCNC(=O)CCC(=O)NCc1ccccn1`, the MIC in the test with Klebsiella pneumoniae, with Staphylococcus aureus, with Acinetobacter baumannii, with Cryptococcus neoformans, in the test on Escherichia coli and in the test with Candida albicans was greater than 39.5 µM in each case. In addition, the minimal inhibitory concentration (MIC) with Pseudomonas aeruginosa [1] is greater than 39.5 µM; with Pseudomonas aeruginosa [2], 617 µM.

As for `O=C(CCC(=O)Nc1cccc2cccnc12)NCCCNCCCCCCCCNCCCNC(=O)CCC(=O)Nc1cccc2cccnc12`, the MIC in the test on Klebsiella pneumoniae, in the test with Staphylococcus aureus, in the test with Acinetobacter baumannii, with Cryptococcus neoformans, in the test with Escherichia coli and in the test with Candida albicans was greater than 34.1 µM in each case. Moreover, the MIC was greater than 34.1 µM in the test on Pseudomonas aeruginosa [1] and 200 µM in the test on Pseudomonas aeruginosa [2].

As for `COc1cc(NC(=O)CCC(=O)NCCCNCCCCCCCCNCCCNC(=O)CCC(=O)Nc2cc(OC)cc3cccnc23)c2ncccc2c1`, the MIC in the test on Klebsiella pneumoniae, in the test on Staphylococcus aureus, with Acinetobacter baumannii, in the test with Cryptococcus neoformans, in the test on Escherichia coli and in the test with Candida albicans was greater than 32 µM each time. The MIC with Pseudomonas aeruginosa [1] is greater than 32 µM; with Pseudomonas aeruginosa [2], 300 µM.

Take `C[C@H]1c2cccc(O)c2C(=O)C2=C(O)[C@]3(O)C(=O)C(C(N)=O)=C(O)[C@@H](N(C)C)[C@@H]3[C@@H](O)[C@@H]21` [DOXYCYCLINE]: the MIC with Pseudomonas aeruginosa [1] was greater than 45 µM.

On to `O=C(CCC(=O)NCc1cccnc1)NCCCNCCCCCCCCCCNCCCNC(=O)CCC(=O)NCc1cccnc1`, for which the MIC in the test on Klebsiella pneumoniae, in the test with Staphylococcus aureus, in the test on Acinetobacter baumannii, with Cryptococcus neoformans, in the test on Escherichia coli and with Candida albicans was greater than 35.8 µM each time. Moreover, the MIC is greater than 35.8 µM with Pseudomonas aeruginosa [1] and 559 µM in the test with Pseudomonas aeruginosa [2].

As for `COc1cc(NC(=O)CCC(=O)NCCCNCCCCCCNCCCNC(=O)CCC(=O)Nc2cc(OC)cc3cccnc23)c2ncccc2c1`, the MIC in the test on Klebsiella pneumoniae, in the test on Staphylococcus aureus, in the test with Acinetobacter baumannii, in the test on Cryptococcus neoformans, with Escherichia coli and with Candida albicans was greater than 33 µM each time. For the same compound, the figures for the MIC in the test on Pseudomonas aeruginosa [1] and in the test on Pseudomonas aeruginosa [2] were greater than 33 µM and 300 µM, respectively.

As for `OC(Cn1cncn1)(Cn1cncn1)c1ccc(F)cc1F` [FLUCONAZOLE], the MIC with Cryptococcus neoformans came to 26 µM; in the test with Candida albicans, 0.4 µM.

Consider `O=C(CCC(=O)Nc1ccc2ncccc2c1)NCCCNCCCCCCCCCCNCCCNC(=O)CCC(=O)Nc1ccc2ncccc2c1`, for which the MIC in the test with Klebsiella pneumoniae, in the test with Staphylococcus aureus, in the test with Acinetobacter baumannii, in the test with Cryptococcus neoformans, in the test with Escherichia coli and in the test on Candida albicans was greater than 33.1 µM throughout. The MIC in the test on Pseudomonas aeruginosa [1] is greater than 33.1 µM; in the test on Pseudomonas aeruginosa [2], 517 µM.

In the case of `O=C(CCC(=O)NCc1ccccn1)NCCCNCCCCCCCCCCNCCCNC(=O)CCC(=O)NCc1ccccn1`, the MIC in the test on Klebsiella pneumoniae, in the test with Staphylococcus aureus, in the test on Acinetobacter baumannii, in the test on Cryptococcus neoformans, in the test on Escherichia coli and in the test on Candida albicans was greater than 35.8 µM throughout. Also, the values for the MIC with Pseudomonas aeruginosa [1] and with Pseudomonas aeruginosa [2] were greater than 35.8 µM and 559 µM, respectively.

As to `O=C(CCC(=O)Nc1ccc2ccccc2n1)NCCCNCCCCNCCCNC(=O)CCC(=O)Nc1ccc2ccccc2n1`, the MIC in the test on Klebsiella pneumoniae, with Staphylococcus aureus, in the test with Acinetobacter baumannii, in the test on Cryptococcus neoformans, with Escherichia coli and with Candida albicans was greater than 36.2 µM throughout. Besides, the values for the MIC in the test with Pseudomonas aeruginosa [1] and with Pseudomonas aeruginosa [2] were greater than 36.2 µM and 566 µM, respectively.

On to `CN[C@H](CC(C)C)C(=O)N[C@H]1C(=O)N[C@@H](CC(N)=O)C(=O)N[C@H]2C(=O)N[C@H]3C(=O)N[C@H](C(=O)N[C@H](C(=O)O)c4cc(O)cc(O)c4-c4cc3ccc4O)[C@H](O)c3ccc(c(Cl)c3)Oc3cc2cc(c3O[C@@H]2O[C@H](CO)[C@@H](O)[C@H](O)[C@H]2O[C@H]2C[C@](C)(N)[C@H](O)[C@H](C)O2)Oc2ccc(cc2Cl)[C@H]1O` [VANCOMYCIN], for which the MIC with Staphylococcus aureus was 0.7 µM.
